Reference: ChEMBL document CHEMBL5058577, “EUbOPEN Chemogenomics Library 2 (Multiplex)” (2022)

System: Fibroblast
Experiment: Multiplex assay against human fibroblast
Assay type: toxicity, cell-based
Procedure, shortened: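 Hoechst33342, BioTracker Green Microtubule Cytoskeleton Dye, MitoTracker Red and Annexin V Alexa Fluor 680 were added to live cells at seeding, and imaging on a CQ1 microscope at 37°C and 5% CO2 followed compound addition. Gating by CellPathfinder machine learning separated cells into Hoechst high-intensity objects or normal cells, then normal cells into healthy, pyknosed or fragmented nuclei, then pyknosed cells into mitotic or apoptotic. Per cents of healthy-nucleus cells are reported for the tubulin, mitochondrial-mass and membrane-permeability phenotypes.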

[1] = 12 h, 1 µM, compound concentration 1 uM, replicate 1
[2] = 12 h, 1 µM, compound concentration 1 uM, replicate 2
[3] = 12 h, 10 µM, compound concentration 10 uM, replicate 1
[4] = 12 h, 10 µM, compound concentration 10 uM, replicate 2
[5] = 24 h, 1 µM, compound concentration 1 uM, replicate 1
[6] = 24 h, 1 µM, compound concentration 1 uM, replicate 2
[7] = 24 h, 10 µM, compound concentration 10 uM, replicate 1
[8] = 24 h, 10 µM, compound concentration 10 uM, replicate 2
[9] = 48 h, 1 µM, compound concentration 1 uM, replicate 1
[10] = 48 h, 1 µM, compound concentration 1 uM, replicate 2
[11] = 48 h, 10 µM, compound concentration 10 uM, replicate 1
[12] = 48 h, 10 µM, compound concentration 10 uM, replicate 2

Compound: CCc1nn2c(C)cc(C)nc2c1Cc1ccc(-c2nnc(C3CCNCC3)o2)cc1
- Population Apoptotic (%) [1]: 34%
- Population Fragmented Nuclei (%) [1]: 17%
- Population Healthy Nuclei (%) [1]: 63%
- Population Hoechst High Intensity Objects (%) [1]: 2%
- Population Membrane Permeable-Phenotype (%) [1]: 2%
- Population Mitochondria Different-Phenotype (%) [1]: 5%
- Population Mitotic Cells (%) [1]: 65%
- Population Normal (%) [1]: 97%
- Population Pyknosed Nuclei (%) [1]: 19%
- Population Tubulin-Different-Phenotype (%) [1]: 35%
- Total Cell Count [1]: 153
- Population Apoptotic (%) [2]: 45%
- Population Fragmented Nuclei (%) [2]: 19%
- Population Healthy Nuclei (%) [2]: 46%
- Population Hoechst High Intensity Objects (%) [2]: 6%
- Population Mitochondria Different-Phenotype (%) [2]: 13%
- Population Mitotic Cells (%) [2]: 54%
- Population Normal (%) [2]: 93%
- Population Pyknosed Nuclei (%) [2]: 33%
- Population Tubulin-Different-Phenotype (%) [2]: 62%
- Total Cell Count [2]: 167
- Population Apoptotic (%) [3]: 51%
- Population Fragmented Nuclei (%) [3]: 19%
- Population Healthy Nuclei (%) [3]: 62%
- Population Hoechst High Intensity Objects (%) [3]: 5%
- Population Membrane Permeable-Phenotype (%) [3]: 0%
- Population Mitochondria Different-Phenotype (%) [3]: 19%
- Population Mitotic Cells (%) [3]: 48%
- Population Normal (%) [3]: 94%
- Population Pyknosed Nuclei (%) [3]: 18%
- Population Tubulin-Different-Phenotype (%) [3]: 72%
- Total Cell Count [3]: 188
- Population Apoptotic (%) [4]: 14%
- Population Fragmented Nuclei (%) [4]: 38%
- Population Healthy Nuclei (%) [4]: 44%
- Population Hoechst High Intensity Objects (%) [4]: 3%
- Population Membrane Permeable-Phenotype (%) [4]: 5%
- Population Mitochondria Different-Phenotype (%) [4]: 14%
- Population Mitotic Cells (%) [4]: 85%
- Population Normal (%) [4]: 96%
- Population Pyknosed Nuclei (%) [4]: 17%
- Population Tubulin-Different-Phenotype (%) [4]: 79%
- Total Cell Count [4]: 162
- Population Apoptotic (%) [5]: 52%
- Population Fragmented Nuclei (%) [5]: 17%
- Population Healthy Nuclei (%) [5]: 68%
- Population Hoechst High Intensity Objects (%) [5]: 1%
- Population Membrane Permeable-Phenotype (%) [5]: 0%
- Population Mitochondria Different-Phenotype (%) [5]: 3%
- Population Mitotic Cells (%) [5]: 47%
- Population Normal (%) [5]: 98%
- Population Pyknosed Nuclei (%) [5]: 13%
- Population Tubulin-Different-Phenotype (%) [5]: 35%
- Total Cell Count [5]: 153
- Population Apoptotic (%) [6]: 56%
- Population Fragmented Nuclei (%) [6]: 26%
- Population Healthy Nuclei (%) [6]: 49%
- Population Hoechst High Intensity Objects (%) [6]: 7%
- Population Membrane Permeable-Phenotype (%) [6]: 6%
- Population Mitochondria Different-Phenotype (%) [6]: 15%
- Population Mitotic Cells (%) [6]: 43%
- Population Normal (%) [6]: 92%
- Population Pyknosed Nuclei (%) [6]: 23%
- Population Tubulin-Different-Phenotype (%) [6]: 65%
- Total Cell Count [6]: 177
- Population Apoptotic (%) [7]: 53%
- Population Fragmented Nuclei (%) [7]: 17%
- Population Healthy Nuclei (%) [7]: 64%
- Population Hoechst High Intensity Objects (%) [7]: 9%
- Population Membrane Permeable-Phenotype (%) [7]: 0%
- Population Mitochondria Different-Phenotype (%) [7]: 22%
- Population Mitotic Cells (%) [7]: 46%
- Population Normal (%) [7]: 90%
- Population Pyknosed Nuclei (%) [7]: 17%
- Population Tubulin-Different-Phenotype (%) [7]: 79%
- Total Cell Count [7]: 185
- Population Apoptotic (%) [8]: 56%
- Population Fragmented Nuclei (%) [8]: 40%
- Population Healthy Nuclei (%) [8]: 42%
- Population Hoechst High Intensity Objects (%) [8]: 3%
- Population Membrane Permeable-Phenotype (%) [8]: 11%
- Population Mitochondria Different-Phenotype (%) [8]: 16%
- Population Mitotic Cells (%) [8]: 44%
- Population Normal (%) [8]: 96%
- Population Tubulin-Different-Phenotype (%) [8]: 80%
- Total Cell Count [8]: 151
- Population Apoptotic (%) [9]: 76%
- Population Fragmented Nuclei (%) [9]: 21%
- Population Healthy Nuclei (%) [9]: 70%
- Population Hoechst High Intensity Objects (%) [9]: 4%
- Population Membrane Permeable-Phenotype (%) [9]: 1%
- Population Mitochondria Different-Phenotype (%) [9]: 2%
- Population Mitotic Cells (%) [9]: 23%
- Population Normal (%) [9]: 95%
- Population Pyknosed Nuclei (%) [9]: 7%
- Population Tubulin-Different-Phenotype (%) [9]: 32%
- Total Cell Count [9]: 172
- Population Apoptotic (%) [10]: 62%
- Population Fragmented Nuclei (%) [10]: 30%
- Population Healthy Nuclei (%) [10]: 54%
- Population Membrane Permeable-Phenotype (%) [10]: 3%
- Population Mitochondria Different-Phenotype (%) [10]: 12%
- Population Mitotic Cells (%) [10]: 37%
- Population Pyknosed Nuclei (%) [10]: 14%
- Population Tubulin-Different-Phenotype (%) [10]: 54%
- Total Cell Count [10]: 168
- Population Apoptotic (%) [11]: 84%
- Population Fragmented Nuclei (%) [11]: 23%
- Population Healthy Nuclei (%) [11]: 62%
- Population Hoechst High Intensity Objects (%) [11]: 9%
- Population Membrane Permeable-Phenotype (%) [11]: 0%
- Population Mitochondria Different-Phenotype (%) [11]: 16%
- Population Mitotic Cells (%) [11]: 15%
- Population Normal (%) [11]: 90%
- Population Pyknosed Nuclei (%) [11]: 13%
- Population Tubulin-Different-Phenotype (%) [11]: 73%
- Total Cell Count [11]: 208
- Population Apoptotic (%) [12]: 54%
- Population Fragmented Nuclei (%) [12]: 45%
- Population Healthy Nuclei (%) [12]: 47%
- Population Hoechst High Intensity Objects (%) [12]: 2%
- Population Membrane Permeable-Phenotype (%) [12]: 2%
- Population Mitochondria Different-Phenotype (%) [12]: 17%
- Population Mitotic Cells (%) [12]: 45%
- Population Normal (%) [12]: 97%
- Population Pyknosed Nuclei (%) [12]: 7%
- Population Tubulin-Different-Phenotype (%) [12]: 78%
- Total Cell Count [12]: 161
